Reference: ChEMBL document CHEMBL1134852, “A new class of potent nonpeptide luteinizing hormone-releasing hormone (LHRH) antagonists: design and synthesis of 2-phenylimidazo[1,2-a]pyrimidin-5-ones” (Bioorg Med Chem Lett, 2002)

biological target: T1, Gonadotropin-releasing hormone receptor (Homo sapiens, UniProt P30968); experiment: In vitro inhibition of specific [125I]leuprorelin binding to the cloned human LHRH receptor expressed in chinese hamster ovary cells; assay type: cell-based, CHO
T1 sequence (P30968 whole entry): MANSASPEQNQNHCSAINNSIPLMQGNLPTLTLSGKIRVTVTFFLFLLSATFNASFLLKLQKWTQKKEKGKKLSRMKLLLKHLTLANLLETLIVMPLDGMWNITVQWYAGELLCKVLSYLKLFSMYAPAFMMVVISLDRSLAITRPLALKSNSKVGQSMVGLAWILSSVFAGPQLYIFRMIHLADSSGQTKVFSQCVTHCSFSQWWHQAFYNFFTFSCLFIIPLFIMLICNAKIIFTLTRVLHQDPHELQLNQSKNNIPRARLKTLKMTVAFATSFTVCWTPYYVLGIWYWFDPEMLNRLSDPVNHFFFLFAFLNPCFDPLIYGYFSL
How it was run: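 Membranes from CHO cells expressing the receptor (0.2 mg/mL) incubated with [125I][Tyr5]leuprorelin (0.12–0.15 nM) and varied test compound, 60 min at 25 °C, Tris 25 mM/EDTA/0.1% BSA/protease inhibitors buffer, pH 7.5. Stopped with ice-cold buffer, filtered on PEI-coated glass fibre, radioactivity counted. Nonspecific binding with […] unlabeled leuprorelin; IC50 from pseudo-Hill fit.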

SMILES | IC50 [nM]
CCNC(=O)Nc1ccc(-c2nc3n(Cc4c(F)cccc4F)cc(C(=O)OC(C)C)c(=O)n3c2CN(C)Cc2ccccc2)cc1 | 0.3
CCOC(=O)c1cn(Cc2c(F)cccc2F)c2nc(-c3ccc(NC(=O)c4ccsc4)cc3)c(CN(C)Cc3ccccc3)n2c1=O | 7
CCOC(=O)c1cn(Cc2c(F)cccc2F)c2nc(-c3ccc(NC(=O)c4ccoc4)cc3)c(CN(C)Cc3ccccc3)n2c1=O | 3
CCOC(=O)c1cn(Cc2c(F)cccc2F)c2nc(-c3ccc(NC(=O)c4ccccc4)cc3)c(CN(C)Cc3ccccc3)n2c1=O | 20
CONC(=O)Nc1ccc(-c2nc3n(Cc4c(F)cccc4F)cc(C(=O)OC(C)C)c(=O)n3c2CN(C)Cc2ccccc2)cc1 | 0.4

More lines, now with the values ahead:

IC50 [nM] | SMILES
30 | CCOC(=O)c1cn(Cc2c(F)cccc2F)c2nc(-c3ccc(NC(=O)C(C)C)cc3)c(CN(C)Cc3ccccc3)n2c1=O
10 | CCOC(=O)c1cn(Cc2c(F)cccc2F)c2nc(-c3ccc(NC(=O)CC)cc3)c(CN(C)Cc3ccccc3)n2c1=O
3 | C=CC(=O)Nc1ccc(-c2nc3n(Cc4c(F)cccc4F)cc(C(=O)OCC)c(=O)n3c2CN(C)Cc2ccccc2)cc1
5 | CCOC(=O)c1cn(Cc2c(F)cccc2F)c2nc(-c3ccc(NC(=O)C4CC4)cc3)c(CN(C)Cc3ccccc3)n2c1=O
0.7 | CCOC(=O)c1cn(Cc2c(F)cccc2F)c2nc(-c3ccc(NC(=O)NOC)cc3)c(CN(C)Cc3ccccc3)n2c1=O
